The record followed here is ChEMBL document CHEMBL4402562, “Discovery of Novel Peptidomimetic Boronate ClpP Inhibitors with Noncanonical Enzyme Mechanism as Potent Virulence Blockers in Vitro and in Vivo” (J Med Chem, 2020).

The target of data set [1] is T1, ATP-dependent Clp protease proteolytic subunit (Staphylococcus aureus (strain NCTC 8325)) (UniProt Q2G036).
T1 sequence (whole entry): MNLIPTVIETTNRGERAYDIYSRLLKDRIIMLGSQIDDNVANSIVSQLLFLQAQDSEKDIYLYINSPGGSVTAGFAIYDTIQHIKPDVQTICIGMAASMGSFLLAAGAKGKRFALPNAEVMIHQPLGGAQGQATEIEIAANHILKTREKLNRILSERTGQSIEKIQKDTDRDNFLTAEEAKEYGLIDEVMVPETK
Put plainly: Inhibition of N-terminal His6-sumo-tagged full length Staphylococcus aureus ClpP expressed in Escherichia coli […] (DE3) assessed as Kinact/Ki ratio […] and measured after 1 hr by fluorescence based assay.

Data set [2] addresses T2, ATP-dependent Clp protease proteolytic subunit (Staphylococcus aureus (strain NCTC 8325), UniProt Q2G036).
T2 sequence (Q2G036 whole entry): T1 sequence (whole entry)
Put plainly: Binding affinity to N-terminal His6-sumo-tagged full length Staphylococcus aureus ClpP expressed in Escherichia coli […] assessed as shifting of melting peak of SaClpP by differential scanning calorimetry analysis. In short, it runs like this: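 DSC: 0.5 mg/mL (25 µM) SaClpP with 100 µM compound or two-fold dilution series, RT; scanned 30-90 °C at 1 °C/min, buffer-buffer scan subtracted; Tm from thermogram peak maximum; single run.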

The target of data set [3] is T1, ATP-dependent Clp protease proteolytic subunit (Staphylococcus aureus (strain NCTC 8325)). Put plainly: Inhibition of N-terminal His6-sumo-tagged full length Staphylococcus aureus ClpP expressed in Escherichia coli […] assessed as enzyme activity recovery level at 20-fold molar excess pre-incubated for 10 mins before Suc-LY-AMC addition and measured after 1 hr followed by dialysis up to 72 hrs by fluorescence based assay relative to control. Details: scale not given: the % may be the effect or the level left. In short, it runs like this: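 ClpP (1 μM, 100 mM Hepes pH 7.0, 100 mM NaCl) incubated 1 h at RT with 20-fold molar excess inhibitor or DMSO. Dialyzed at 4 °C, buffer changed after 6 h and then every 24 h. Aliquots assayed for peptidase activity with Suc-LY-AMC. Thrice, single sample.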

Data set [4] in a line: Inhibition of Pseudomonas aeruginosa ClpP1 expressed in Escherichia coli […] pre-incubated for 10 mins before Suc-LY- AMC addition and measured after 1 hr by fluorescence based assay relative to control. In short, it runs like this: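 PaClpP1 (0.5 μM monomer) in 25 mM Tris-Cl pH 7.5, 150 mM NaCl. Preincubated 10 min at RT with inhibitor, two-fold dilutions over 8 steps from 50 μM. Then 50 μM Suc-LY-AMC, 380/440 nm for 1 h at 37 °C, slopes normalized to DMSO. Thrice, triplicate wells.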

The subject of data set [5] is Staphylococcus aureus. Put plainly: Growth inhibition of methicillin-resistant Staphylococcus aureus ATCC 33591 up to 64 uM incubated for 18 hrs by broth microdilution method. In kind it is functional, organism-based. In short, it runs like this:
(§1)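 MRSA ATCC 33591 at ~5×10⁵ CFU/mL in MHB with graded compound concentrations vs DMSO; OD600 growth curves over 18 h; three experiments, triplicate wells. MIC by CLSI broth microdilution in CAMHB, 0.5-256 µg/mL, 18 h at 37 °C, lowest concentration with no visible growth.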
On the technique in general: In broth dilution the organism is exposed to a series of concentrations in liquid medium.

Data set [6] concerns Staphylococcus aureus. Put plainly: Growth inhibition of methicillin-resistant Staphylococcus aureus ATCC 33591 incubated for 18 hrs by broth microdilution method. The class given is functional. The note with it: ATCC 33591, 18 h. In short, it runs like this: as §1
For data set [7], the system named is Staphylococcus aureus. Put plainly: Inhibition of virulence-related genes expression in methicillin-resistant Staphylococcus aureus ATCC 33591 assessed as reduction in agrB expression at 16 uM by qPCR analysis relative to control. The class given is functional. In short, it runs like this: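 Total RNA from 2×10⁸ CFU treated MRSA by liquid-nitrogen freeze-thaw and TRIzol; qPCR relative to gyrB endogenous control; three experiments, triplicate wells.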
A general note: Quantitative PCR measures a nucleic acid by following its amplification.

Data set [8] has as its target T1, ATP-dependent Clp protease proteolytic subunit (Staphylococcus aureus (strain NCTC 8325)). Put plainly: Induction of thermal stabilization of ClpP in methicillin-resistant Staphylococcus aureus ATCC 33591 assessed as protein stability up to 83 degC pre-incubated for 2 hrs by CETSA method. In short, it runs like this:
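MRSA grown at 37 °C in TSB with DMSO or 100 µM compound 2 h; cells in TE buffer (~4×10⁹ CFU/mL), lysostaphin 37 °C 30 min; supernatant heated 5 min at set temperatures, 3 min RT, ice, spun 20,000 g 20 min; soluble ClpP by western blot with polyclonal anti-ClpP.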

The nature of data set [9]: Toxicity in BALB/c mouse model of skin abscess infected with methicillin-resistant Staphylococcus aureus ATCC 33591 assessed as effect on creatinine levels at 1.5 to 3 mg/kg injected into shaved area of skin once daily for 4 days. The class given is organism-based. As to conditions: in vivo, other, 96 h. In short, it runs like this:
(§2)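 Infected BALB/c mice (n=5/group) dosed 1.5 or 3 mg/kg into the infected skin once daily for 4 days; blood collected on day 4 and day 14, centrifuged 3,500 rpm 15 min, serum biochemistry analysed.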

The nature of data set [10]: Toxicity in BALB/c mouse model of skin abscess infected with methicillin-resistant Staphylococcus aureus ATCC 33591 assessed as effect on blood urea nitrogen levels at 1.5 to 3 mg/kg injected into shaved area of skin once daily for 4 days. In kind it is organism-based. The note with it: in vivo, other, 96 h. In short, it runs like this: as §2
Data set [11] is described as follows: Toxicity in BALB/c mouse model of skin abscess infected with methicillin-resistant Staphylococcus aureus ATCC 33591 assessed as increase in direct bilirubin levels at 1.5 to 3 mg/kg injected into shaved area of skin once daily for 4 days. The class given is organism-based. As to conditions: in vivo, other, 96 h. In short, it runs like this: as §2
Data set [12] can be described thus: Toxicity in BALB/c mouse model of skin abscess infected with methicillin-resistant Staphylococcus aureus ATCC 33591 assessed as increase in AST levels at 1.5 to 3 mg/kg injected into shaved area of skin once daily for 4 days. In kind it is organism-based. The note with it: in vivo, other, 96 h. In short, it runs like this: as §2
Data set [13] in a line: Toxicity in BALB/c mouse model of skin abscess infected with methicillin-resistant Staphylococcus aureus ATCC 33591 assessed as increase in direct bilirubin levels at 1.5 to 3 mg/kg injected into shaved area of skin once daily for 4 days measured on day 14. In kind it is organism-based. As to conditions: in vivo, other, 96 h. In short, it runs like this:
as §2

Data set [14] can be described thus: Toxicity in BALB/c mouse model of skin abscess infected with methicillin-resistant Staphylococcus aureus ATCC 33591 assessed as effect on alanine transaminase levels at 1.5 to 3 mg/kg injected into shaved area of skin once daily for 4 days. The class given is organism-based. The note with it: in vivo, other, 96 h. In short, it runs like this:
as §2

In data set [15] the test system is Staphylococcus aureus. Put plainly: Antivirulence activity against methicillin-resistant Staphylococcus aureus ATCC 33591 infected in BALB/c mouse model of skin abscess assessed as reduction in skin inflammation at 1.5 to 3 mg/kg injected into shaved area of skin once daily for 4 days measured after 12 hrs post last dose by hematoxylin and eosin staining based optical microscopy. The class given is functional, organism-based. In short, it runs like this: (§3)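 Same MRSA ATCC 33591 skin-abscess model in female BALB/c mice (n=5/group), 40 µL compound at 1.5 or 3 mg/kg injected into the infected shaved skin once daily for 4 days. On day 4 infected skin and heart, liver, spleen, lung, kidney fixed in 4% paraformaldehyde, embedded, sectioned, H&E stained and examined by microscopy; PBS-treated uninfected and vehicle controls.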

Data set [16] concerns Staphylococcus aureus. Put plainly: Antivirulence activity against methicillin-resistant Staphylococcus aureus ATCC 33591 infected in BALB/c mouse model of skin abscess assessed as reduction in severe alveolar destruction at 1.5 to 3 mg/kg injected into shaved area of skin once daily for 4 days measured after 12 hrs post last dose by hematoxylin and eosin staining based optical microscopy. The class given is functional, organism-based. In short, it runs like this:
as §3

Data set [17] concerns Staphylococcus aureus. Put plainly: Antivirulence activity against methicillin-resistant Staphylococcus aureus ATCC 33591 infected in BALB/c mouse model of skin abscess assessed as reduction in interstitium thickening at 1.5 to 3 mg/kg injected into shaved area of skin once daily for 4 days measured after 12 hrs post last dose by hematoxylin and eosin staining based optical microscopy. The class given is functional, organism-based. In short, it runs like this:
as §3

Converted amounts (≈) assume the structure as drawn. The source made the active and inactive calls. No cut-off for these calls is given here.

For orientation: IC50 means the concentration that inhibits the measured activity by half. The MIC is the lowest concentration that inhibits growth of the organism. For the molecule `CC(C)C[C@H](NC(=O)[C@H](Cc1c[nH]c2ccccc12)NC(=O)c1cc(Cl)ccc1Cl)B(O)O`, the Ratio in data set [1] is 16.7 ×10² /s.M. Moreover, in [2], the EC50 was 1270 nM. The Activity in data set [3] is 100%; in data set [9], “Non-Toxic”; in data set [10], “Non-Toxic”; in data set [11], “Toxic”; in [12], “Toxic”; in data set [13], “Non-Toxic”. In data set [14], the Activity entry is listed as “Non-Toxic”. Further, the IC50 in data set [4] lay in the range of 3000 to 25000 nM. For the same molecule, the “growth inhibition (GI)” value in the data set with Staphylococcus aureus [5] was “inactive”. For the same molecule, the MIC against Staphylococcus aureus [6] was in the range of 64 to 128 µg/mL (≈ 131 to 261 µM). Moreover, in the data set on Staphylococcus aureus [7], the “fold change (FC)” value stood at 2. The outcome (in data set [8]; in the data set with Staphylococcus aureus [15]; in the data set with Staphylococcus aureus [16]; in the data set on Staphylococcus aureus [17]) was Active.
